Experimental data reported in ChEMBL document CHEMBL5724801, “EUbOPEN Chemogenomics Library - Multiplex” (2024).
Where “and” joins values, the source holds several entries; their conditions need not be identical. Equal values may be shown once.

What was measured:
Fibroblast = assay: Multiplex assay against human fibroblast; format: toxicity, cell-based
Outline: (§1)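 Cells were classed with CellPathfinder machine-learning gating, first as Hoechst high-intensity objects or normal cells, then (normal cells) as healthy, pyknosed or fragmented nuclei, and finally (pyknosed cells) as mitotic or apoptotic. Staining of live cells at seeding used Hoechst33342, BioTracker Green Microtubule Cytoskeleton Dye, MitoTracker Red and Annexin V Alexa Fluor 680, with imaging on a CQ1 microscope at 37°C and 5% CO2 after compound addition. Tubulin, mitochondrial-mass and membrane-permeability phenotypes are per cents of healthy-nucleus cells.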

U2OS = assay: Multiplex assay against U2OS; format: toxicity, cell-based; settings: human; outline: as §1
[1] = 12 h, 1 µM, compound concentration 1 uM
[2] = 12 h, 10 µM, compound concentration 10 uM
[3] = 24 h, 1 µM, compound concentration 1 uM
[4] = 24 h, 10 µM, compound concentration 10 uM
[5] = 48 h, 1 µM, compound concentration 1 uM
[6] = 48 h, 10 µM, compound concentration 10 uM

O=C(O)c1cc2ccccc2c(Cc2c(O)c(C(=O)O)cc3ccccc23)c1O [PAMOIC ACID]
Population Apoptotic (%) (Fibroblast; [1]): 54% and 32% | Population Fragmented Nuclei (%) (Fibroblast; [1]): 10% and 23% | Population Healthy Nuclei (%) (Fibroblast; [1]): 81% and 56% | Population Hoechst High Intensity Objects (%) (Fibroblast; [1]): 2% and 6% | Population Membrane Permeable-Phenotype (%) (Fibroblast; [1]): 0% and 6% | Population Mitochondria Different-Phenotype (%) (Fibroblast; [1]): 2% and 8% | Population Mitotic Cells (%) (Fibroblast; [1]): 45% and 67% | Population Normal (%) (Fibroblast; [1]): 97% and 93% | Population Pyknosed Nuclei (%) (Fibroblast; [1]): 7% and 19% | Population Tubulin-Different-Phenotype (%) (Fibroblast; [1]): 20% and 34% | Total Cell Count (Fibroblast; [1]): 147 and 154 | Population Apoptotic (%) (Fibroblast; [2]): 40% and 37% | Population Healthy Nuclei (%) (Fibroblast; [2]): 80% and 51% | Population Hoechst High Intensity Objects (%) (Fibroblast; [2]): 4% | Population Membrane Permeable-Phenotype (%) (Fibroblast; [2]): 1% and 3% | Population Mitochondria Different-Phenotype (%) (Fibroblast; [2]): 5% and 3% | Population Mitotic Cells (%) (Fibroblast; [2]): 60% and 62% | Population Normal (%) (Fibroblast; [2]): 95% | Population Pyknosed Nuclei (%) (Fibroblast; [2]): 11% and 24% | Population Tubulin-Different-Phenotype (%) (Fibroblast; [2]): 23% and 51% | Total Cell Count (Fibroblast; [2]): 132 and 156 | Population Apoptotic (%) (Fibroblast; [3]): 33% and 32% | Population Fragmented Nuclei (%) (Fibroblast; [3]): 10% and 23% | Population Healthy Nuclei (%) (Fibroblast; [3]): 86% and 58% | Population Hoechst High Intensity Objects (%) (Fibroblast; [3]): 3% and 6% | Population Membrane Permeable-Phenotype (%) (Fibroblast; [3]): 0% and 9% | Population Mitochondria Different-Phenotype (%) (Fibroblast; [3]): 2% and 11% | Population Mitotic Cells (%) (Fibroblast; [3]): 66% and 68% | Population Normal (%) (Fibroblast; [3]): 96% and 93% | Population Tubulin-Different-Phenotype (%) (Fibroblast; [3]): 17% and 39% | Total Cell Count (Fibroblast; [3]): 156 and 147 | Population Apoptotic (%) (Fibroblast; [4]): 50% and 40% | Population Healthy Nuclei (%) (Fibroblast; [4]): 77% and 52% | Population Hoechst High Intensity Objects (%) (Fibroblast; [4]): 2% and 5% | Population Membrane Permeable-Phenotype (%) (Fibroblast; [4]): 1% and 3% | Population Mitochondria Different-Phenotype (%) (Fibroblast; [4]): 1% and 5% | Population Mitotic Cells (%) (Fibroblast; [4]): 50% and 59% | Population Normal (%) (Fibroblast; [4]): 97% and 94% | Population Pyknosed Nuclei (%) (Fibroblast; [4]): 13% | Population Tubulin-Different-Phenotype (%) (Fibroblast; [4]): 20% and 39% | Total Cell Count (Fibroblast; [4]): 138 and 170 | Population Apoptotic (%) (Fibroblast; [5]): 25% and 38% | Population Fragmented Nuclei (%) (Fibroblast; [5]): 12% and 23% | Population Healthy Nuclei (%) (Fibroblast; [5]): 79% and 58% | Population Hoechst High Intensity Objects (%) (Fibroblast; [5]): 4% and 3% | Population Membrane Permeable-Phenotype (%) (Fibroblast; [5]): 0% and 9% | Population Mitochondria Different-Phenotype (%) (Fibroblast; [5]): 2% and 8% | Population Mitotic Cells (%) (Fibroblast; [5]): 75% and 61% | Population Normal (%) (Fibroblast; [5]): 95% and 96% | Population Pyknosed Nuclei (%) (Fibroblast; [5]): 8% and 17% | Population Tubulin-Different-Phenotype (%) (Fibroblast; [5]): 23% and 44% | Total Cell Count (Fibroblast; [5]): 155 and 152 | Population Apoptotic (%) (Fibroblast; [6]): 50% and 60% | Population Fragmented Nuclei (%) (Fibroblast; [6]): 19% and 32% | Population Healthy Nuclei (%) (Fibroblast; [6]): 72% and 60% | Population Hoechst High Intensity Objects (%) (Fibroblast; [6]): 5% and 3% | Population Membrane Permeable-Phenotype (%) (Fibroblast; [6]): 2% and 3% | Population Mitochondria Different-Phenotype (%) (Fibroblast; [6]): 5% and 1% | Population Mitotic Cells (%) (Fibroblast; [6]): 50% and 40% | Population Normal (%) (Fibroblast; [6]): 94% and 96% | Population Pyknosed Nuclei (%) (Fibroblast; [6]): 7% and 6% | Population Tubulin-Different-Phenotype (%) (Fibroblast; [6]): 29% and 28% | Total Cell Count (Fibroblast; [6]): 136 and 156 | Population Apoptotic (%) (U2OS; [1]): 85% and 50% | Population Fragmented Nuclei (%) (U2OS; [1]): 23% and 15% | Population Healthy Nuclei (%) (U2OS; [1]): 68% and 73% | Population Hoechst High Intensity Objects (%) (U2OS; [1]): 1% and 0% | Population Membrane Permeable-Phenotype (%) (U2OS; [1]): 2% and 12% | Population Mitochondria Different-Phenotype (%) (U2OS; [1]): 0% and 6% | Population Normal (%) (U2OS; [1]): 98% and 100% | Population Pyknosed Nuclei (%) (U2OS; [1]): 8% and 11% | Population Tubulin-Different-Phenotype (%) (U2OS; [1]): 0% and 13% | Total Cell Count (U2OS; [1]): 246 and 109 | Population Apoptotic (%) (U2OS; [2]): 75% and 87% | Population Fragmented Nuclei (%) (U2OS; [2]): 19% | Population Healthy Nuclei (%) (U2OS; [2]): 75% | Population Hoechst High Intensity Objects (%) (U2OS; [2]): 2% and 0% | Population Membrane Permeable-Phenotype (%) (U2OS; [2]): 6% and 5% | Population Mitochondria Different-Phenotype (%) (U2OS; [2]): 1% and 3% | Population Mitotic Cells (%) (U2OS; [2]): 25% and 12% | Population Normal (%) (U2OS; [2]): 97% and 100% | Population Pyknosed Nuclei (%) (U2OS; [2]): 4% and 5% | Population Tubulin-Different-Phenotype (%) (U2OS; [2]): 4% and 2% | Total Cell Count (U2OS; [2]): 259 and 140 | Population Apoptotic (%) (U2OS; [3]): 92% and 76% | Population Fragmented Nuclei (%) (U2OS; [3]): 18% and 20% | Population Healthy Nuclei (%) (U2OS; [3]): 72% and 70% | Population Hoechst High Intensity Objects (%) (U2OS; [3]): 1% and 0% | Population Membrane Permeable-Phenotype (%) (U2OS; [3]): 2% and 11% | Population Mitochondria Different-Phenotype (%) (U2OS; [3]): 0% and 2% | Population Mitotic Cells (%) (U2OS; [3]): 8% and 23% | Population Normal (%) (U2OS; [3]): 98% and 99% | Population Pyknosed Nuclei (%) (U2OS; [3]): 8% and 9% | Population Tubulin-Different-Phenotype (%) (U2OS; [3]): 1% and 7% | Total Cell Count (U2OS; [3]): 288 and 139 | Population Apoptotic (%) (U2OS; [4]): 82% and 90% | Population Fragmented Nuclei (%) (U2OS; [4]): 17% and 13%
